Reference: ChEMBL document CHEMBL1124329, “Synthesis of novel bifunctional chelators and their use in preparing monoclonal antibody conjugates for tumor targeting” (J Med Chem, 1989)
Several values for one entry are separate records, joined by “and”; a condition that tells them apart may be missing. Equal values may be shown once.

Experiments:
Settings in all cases: in vivo, iv
Mus musculus [1] = assay: Biodistribution of labeled B72.3-chelator conjugate(DTPA isothiocynates) in Nude mice bearing LS174T tumors, in spleen, administered intravenously expressed as % of injected dose of indium-111 per gram of tissue; format: ADME, organism-based
Procedure, shortened: (§1)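 Female athymic nu/nu mice (BALB/c background) were given 5×10^6 A375 melanoma cells (antigen-negative) s.c. in the left flank, then 14 days later 1.25×10^6 LS174T colorectal cells (antigen-positive) in the right flank. After a further 7–14 days, with tumors at 100–500 mg, mice were randomized and given 2.0 μg indium-111-labeled B72.3 conjugate in saline i.v. by tail vein. At 48 h, tissues were weighed and gamma-counted, and activity was expressed as % of counted injectate per gram.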

Mus musculus [2] = assay: Biodistribution of labeled B72.3-chelator conjugate(DTPA isothiocynates) in nude mice bearing LS174T tumors, in kidney, administered intravenously expressed as % of injected dose of indium-111 per gram of tissue; format: ADME, organism-based; procedure, shortened: as §1
Mus musculus [3] = assay: Biodistribution of labeled B72.3-chelator conjugate(DTPA isothiocynates) in Nude mice bearing LS174T tumor (Ag+), administered intravenously expressed as % of injected dose of indium-111 per gram of tissue; format: ADME, organism-based; procedure, shortened: as §1
Mus musculus [4] = assay: Biodistribution of labeled B72.3-chelator conjugate (DTPA isothiocynates) in Nude mice bearing LS174T tumors, in blood, administered intravenously expressed as % of injected dose of indium-111 per gram of tissue; format: ADME, organism-based; procedure, shortened: as §1
Mus musculus [5] = assay: Biodistribution of labeled B72.3-chelator conjugate(DTPA isothiocynates) in Nude mice bearing LS174T tumors, in liver, administered intravenously expressed as % of injected dose of indium-111 per gram of tissue; format: ADME, organism-based; procedure, shortened: as §1
Mus musculus [6] = assay: Biodistribution of labeled B72.3-chelator conjugate(DTPA isothiocynates) in Nude mice bearing LS174T tumors, in lungs, administered intravenously expressed as % of injected dose of indium-111 per gram of tissue; format: ADME, organism-based, Lung; procedure, shortened: as §1
Mus musculus [7] = assay: Biodistribution of labeled B72.3-chelator conjugate (DTPA amide) in Nude mice bearing LS174T tumor (Ag+), administered intravenously expressed as % of injected dose of indium-111 per gram of tissue; format: ADME, organism-based
Mus musculus [8] = assay: Biodistribution of labeled B72.3-chelator conjugate(DTPA amide) in nude mice bearing LS174T tumors, in kidney, administered intravenously expressed as % of injected dose of indium-111 per gram of tissue; format: ADME, organism-based
Mus musculus [9] = assay: Biodistribution of labeled B72.3-chelator conjugate(DTPA amide) in Nude mice bearing LS174T tumor (Ag-), administered intravenously expressed as % of injected dose of indium-111 per gram of tissue; format: ADME, organism-based
Mus musculus [10] = assay: Biodistribution of labeled B72.3-chelator conjugate in Nude mice bearing LS174T tumors, in liver, administered intravenously expressed as % of injected dose of indium-111 per gram of tissue
Mus musculus [11] = assay: Biodistribution of labeled B72.3-chelator conjugate(DTPA amide)s in Nude mice bearing LS174T tumors, in lungs, administered intravenously expressed as % of injected dose of indium-111 per gram of tissue; format: ADME, organism-based, Lung
Mus musculus [12] = assay: Biodistribution of labeled B72.3-chelator conjugate(DTPA amide) in Nude mice bearing LS174T tumors, in blood, administered intravenously expressed as % of injected dose of indium-111 per gram of tissue; format: ADME, organism-based
Mus musculus [13] = assay: Biodistribution of labeled B72.3-chelator conjugate(DTPA amide) in Nude mice bearing LS174T tumors, in spleen, administered intravenously expressed as % of injected dose of indium-111 per gram of tissue; format: ADME, organism-based
Mus musculus [14] = assay: Biodistribution of labeled B72.3-chelator conjugate(EDTA isothiocynates) in Nude mice bearing LS174T tumors, in liver, administered intravenously expressed as % of injected dose of indium-111 per gram of tissue; format: ADME, organism-based; procedure, shortened: as §1
Mus musculus [15] = assay: Biodistribution of labeled B72.3-chelator conjugate(EDTA isothiocynates) in Nude mice bearing LS174T tumors, in spleen, administered intravenously expressed as % of injected dose of indium-111 per gram of tissue; format: ADME, organism-based; procedure, shortened: as §1
Mus musculus [16] = assay: Biodistribution of labeled B72.3-chelator conjugate (EDTA isothiocynates) in Nude mice bearing LS174T tumors, in blood, administered intravenously expressed as % of injected dose of indium-111 per gram of tissue; format: ADME, organism-based; procedure, shortened: as §1
Mus musculus [17] = assay: Biodistribution of labeled B72.3-chelator conjugate(EDTA isothiocynates) in Nude mice bearing LS174T tumors, in lungs, administered intravenously expressed as % of injected dose of indium-111 per gram of tissue; format: ADME, organism-based, Lung; procedure, shortened: as §1
Mus musculus [18] = assay: Biodistribution of labeled B72.3-chelator conjugate(EDTA isothiocynates) in nude mice bearing LS174T tumors, in kidney, administered intravenously expressed as % of injected dose of indium-111 per gram of tissue; format: ADME, organism-based; procedure, shortened: as §1
Mus musculus [19] = assay: Biodistribution of labeled B72.3-chelator conjugatec in Nude mice bearing LS174T tumor (Ag+), administered intravenously expressed as % of injected dose of indium-111 per gram of tissue; format: ADME, organism-based
Mus musculus [20] = assay: Biodistribution of labeled B72.3-chelator conjugate (DTPA amide) in Nude mice bearing LS174T tumors, in blood, administered intravenously expressed as % of injected dose of indium-111 per gram of tissue; format: ADME, organism-based
Mus musculus [21] = assay: Biodistribution of labeled B72.3-chelator conjugate(DTPA amide) in Nude mice bearing LS174T tumor (Ag+), administered intravenously expressed as % of injected dose of indium-111 per gram of tissue; format: ADME, organism-based

| SMILES | Biodistribution (Mus musculus [7]) | Biodistribution (Mus musculus [8]) | Biodistribution (Mus musculus [9]) | Biodistribution (Mus musculus [10]) | Biodistribution (Mus musculus [11]) | Biodistribution (Mus musculus [12]) | Biodistribution (Mus musculus [13]) | further results |
| --- | --- | --- | --- | --- | --- | --- | --- | --- |
| Nc1ccc(CC(CN(CCN(CC(=O)O)CC(=O)O)CC(=O)O)N(CC(=O)O)CC(=O)O)cc1 (stereo not given) |  |  |  |  |  |  |  | Biodistribution (Mus musculus [1]): 5.03%; Biodistribution (Mus musculus [2]): 8.99%; Biodistribution (Mus musculus [3]): 25.94%; Biodistribution (Mus musculus [4]): 18.37%; Biodistribution (Mus musculus [5]): 9.09%; Biodistribution (Mus musculus [6]): 9.94% |
| O=C(O)CN(CCN(CC(=O)O)C(Cc1ccc(N=C=S)cc1)C(=O)O)CC(=O)O (stereo not given) | 21.1% | 5.9% | 5.2% | 6.1% | 5.5% | 12.1% | 3.9% |  |
| Nc1ccc(CC(CN(CC(=O)O)CC(=O)O)N(CC(=O)O)CC(=O)O)cc1 (stereo not given) |  |  |  |  |  |  |  | Biodistribution (Mus musculus [14]): 14.26%; Biodistribution (Mus musculus [15]): 11.68%; Biodistribution (Mus musculus [16]): 19.82%; Biodistribution (Mus musculus [17]): 9.19%; Biodistribution (Mus musculus [18]): 16.91%; Biodistribution (Mus musculus [19]): 20.82% |
| O=C(O)CN(CCN(CC(=O)O)CC(=O)O)CCN(CC(=O)O)C(Cc1ccc(N=C=S)cc1)C(=O)O (stereo not given) | 19.5% | 2.3% | 4.1% | 6.9% | 4.1% | 8.9% | 4% |  |
| O=C(O)CN(CCN(CC(=O)O)CC(=O)O)CCN(CC(=O)O)CC(=O)O [PENTETIC ACID] | 18.97% | 17.14% and 12.64% | 6.23% | 17.2% and 19.39% | 6.3% and 6.15% | 10.67% | 9.14% and 12.12% | Biodistribution (Mus musculus [20]): 11.23%; Biodistribution (Mus musculus [21]): 42.22% |
